Active and inactive are the calls of the source. The rule behind the calls is not given here.
Key:
PC-3 = assay: Cytotoxicity against human PC3 cells assessed as cell growth inhibition after 48 hrs by MTT assay; type: functional, cell-based; settings: PC-3, 48 h
How it was run: (§1)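 MTT assay. Cells were seeded at 1×10^4 per well in their medium with 10% FBS and allowed 24 h at 37 °C. Compound diluted in medium was added alongside a vehicle control and left for 48 h. MTT (0.5 mg/mL) was then added for 4 h, formazan dissolved in DMSO, and absorbance read at 570 nm. IC50 is the concentration inhibiting 50% of cells.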

DU-145 = assay: Cytotoxicity against human DU145 cells assessed as cell growth inhibition after 48 hrs by MTT assay; type: functional, cell-based; settings: DU-145, 48 h; how it was run: as §1
MCF7 = assay: Cytotoxicity against human MCF7 cells assessed as cell growth inhibition after 48 hrs by MTT assay; type: functional, cell-based; settings: MCF7, 48 h; how it was run: as §1
A549 [1] = assay: Cytotoxicity against human A549 cells assessed as cell growth inhibition after 48 hrs by MTT assay; type: functional, cell-based; settings: A549, 48 h; how it was run: as §1
HT-29 = assay: Cytotoxicity against human HT-29 cells assessed as cell growth inhibition after 48 hrs by MTT assay; type: functional, cell-based; settings: HT-29, 48 h; how it was run: as §1
HCT-116 = assay: Cytotoxicity against human HCT116 cells assessed as cell growth inhibition after 48 hrs by MTT assay; type: functional, cell-based; settings: HCT-116, 48 h; how it was run: as §1
A549 [2] = assay: Induction of apoptosis in human A549 cells assessed as nuclei condensation at 1.25 to 10 uM after 48 hrs by DAPI staining-based fluorescence microscopy; type: functional, cell-based
How it was run: (§2)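 A549 cells were treated for 48 h, washed with PBS, and permeabilised with 0.1% Tween 20 for 10 min. They were stained with 1 μM DAPI and viewed by fluorescence microscopy (ex 359/em 461 nm, DAPI filter) at 200X.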

A549 [3] = assay: Induction of apoptosis in human A549 cells assessed as horse-shoe shaped nuclei at 1.25 to 10 uM after 48 hrs by DAPI staining-based fluorescence microscopy; type: functional, cell-based; how it was run: as §2
A549 [4] = assay: Induction of apoptosis in human A549 cells assessed as cell shrinkage at 10 uM after 48 hrs by AO/EB double staining based fluorescence microscopy; type: functional
How it was run: (§3)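 A549 cells (1×10^6 cell/ml) were treated with different concentrations for 48 h at 37 °C in 5% CO2. Acridine orange and ethidium bromide (10 μg/mL each) were added, and after 10 min cells were viewed by fluorescence microscopy (ex 488/em 550 nm) at 200x.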

A549 [5] = assay: Induction of apoptosis in human A549 cells assessed as chromatin condensation at 10 uM after 48 hrs by AO/EB double staining based fluorescence microscopy; type: functional, cell-based; how it was run: as §3
A549 [6] = assay: Induction of apoptosis in human A549 cells assessed as membrane blebbing at 10 uM after 48 hrs by AO/EB double staining based fluorescence microscopy; type: functional, cell-based; how it was run: as §3
A549 [7] = assay: Induction of apoptosis in human A549 cells assessed as apoptotic body formation at 10 uM after 48 hrs by AO/EB double staining based fluorescence microscopy; type: functional, cell-based; how it was run: as §3
A549 [8] = assay: Cytotoxicity against human A549 cells assessed as reduction in cell viability by measuring cell shrinkage at 1.25 to 10 uM after 48 hrs by phase contrast microscopy; type: functional, cell-based
How it was run: (§4)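 A549 cells (1×10^5 cells/mL) were plated in 6-well plates and left to adhere overnight. They were then incubated 48 h with 1.25, 2.5, 5.0 or 10.0 μM and examined for morphological changes by phase contrast microscopy at 200X.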

A549 [9] = assay: Cytotoxicity against human A549 cells assessed as reduction in cell viability by measuring cell detachment at 1.25 to 10 uM after 48 hrs by phase contrast microscopy; type: functional, cell-based; how it was run: as §4
A549 [10] = assay: Induction of ROS generation in human A549 cells after 24 hrs by DCFDA dye-based fluorescent microscopy; type: functional, cell-based
How it was run: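 A549 cells (1×10^6 cells/mL) were left to adhere overnight, then treated 24 h with 1.25, 2.5, 5.0 or 10.0 μM. Medium was replaced with medium containing 10 μM DCFDA for 30 min in the dark. Fluorescence was read on a plate reader (ex 488/em 525 nm) and cells were imaged by fluorescence microscopy. NAC and H2O2 (positive control) were included. Mean ± SEM, n=3.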

A549 [11] = assay: Induction of apoptosis in human A549 cells assessed as viable cells at 1.25 uM after 48 hrs by Annexin-V/propidium iodide staining based flow cytometry (reference value: 93.39%); type: functional; settings: A549, 48 h, read-out: Activity
A549 [12] = assay: Induction of apoptosis in human A549 cells assessed as early apoptotic cells at 1.25 uM after 48 hrs by Annexin-V/propidium iodide staining based flow cytometry (reference value: 5.27%); type: functional
A549 [13] = assay: Induction of apoptosis in human A549 cells assessed as late apoptotic cells at 1.25 uM after 48 hrs by Annexin-V/propidium iodide staining based flow cytometry (reference value: 0.71%); type: functional
A549 [14] = assay: Induction of apoptosis in human A549 cells assessed as necrotic cells at 1.25 uM after 48 hrs by Annexin-V/propidium iodide staining based flow cytometry (reference value: 0.63%); type: functional
A549 [15] = assay: Induction of apoptosis in human A549 cells assessed as viable cells at 2.5 uM after 48 hrs by Annexin-V/propidium iodide staining based flow cytometry (reference value: 93.39%); type: functional; settings: A549, 48 h, read-out: Activity
A549 [16] = assay: Induction of apoptosis in human A549 cells assessed as early apoptotic cells at 2.5 uM after 48 hrs by Annexin-V/propidium iodide staining based flow cytometry (reference value: 5.27%); type: functional
A549 [17] = assay: Induction of apoptosis in human A549 cells assessed as late apoptotic cells at 2.5 uM after 48 hrs by Annexin-V/propidium iodide staining based flow cytometry (reference value: 0.71%); type: functional
A549 [18] = assay: Induction of apoptosis in human A549 cells assessed as necrotic cells at 2.5 uM after 48 hrs by Annexin-V/propidium iodide staining based flow cytometry (reference value: 0.63%); type: functional
A549 [19] = assay: Induction of apoptosis in human A549 cells assessed as viable cells at 5 uM after 48 hrs by Annexin-V/propidium iodide staining based flow cytometry (reference value: 93.39%); type: functional; settings: A549, 48 h, read-out: Activity
A549 [20] = assay: Induction of apoptosis in human A549 cells assessed as early apoptotic cells at 5 uM after 48 hrs by Annexin-V/propidium iodide staining based flow cytometry (reference value: 5.27%); type: functional
A549 [21] = assay: Induction of apoptosis in human A549 cells assessed as late apoptotic cells at 5 uM after 48 hrs by Annexin-V/propidium iodide staining based flow cytometry (reference value: 0.71%); type: functional
A549 [22] = assay: Induction of apoptosis in human A549 cells assessed as necrotic cells at 5 uM after 48 hrs by Annexin-V/propidium iodide staining based flow cytometry (reference value: 0.63%); type: functional
A549 [23] = assay: Induction of apoptosis in human A549 cells assessed as viable cells at 10 uM after 48 hrs by Annexin-V/propidium iodide staining based flow cytometry (reference value: 93.39%); type: functional; settings: A549, 48 h, read-out: Activity
A549 [24] = assay: Induction of apoptosis in human A549 cells assessed as early apoptotic cells at 10 uM after 48 hrs by Annexin-V/propidium iodide staining based flow cytometry (reference value: 5.27%); type: functional
A549 [25] = assay: Induction of apoptosis in human A549 cells assessed as late apoptotic cells at 10 uM after 48 hrs by Annexin-V/propidium iodide staining based flow cytometry (reference value: 0.71%); type: functional
A549 [26] = assay: Induction of apoptosis in human A549 cells assessed as necrotic cells at 10 uM after 48 hrs by Annexin-V/propidium iodide staining based flow cytometry (reference value: 0.63%); type: functional
A549 [27] = assay: Induction of apoptosis in human A549 cells after 48 hrs by Annexin-V/propidium iodide staining based flow cytometry; type: functional, cell-based
A549 [28] = assay: Cell cycle arrest in human A549 cells assessed as accumulation at G2/M phase at 10 uM after 48 hrs by propidium iodide-staining based flow cytometry (reference value: 34.25 +/- 5.75%); type: functional
A549 [29] = assay: Cell cycle arrest in human A549 cells assessed as accumulation at sub G1 phase at 10 uM after 48 hrs by propidium iodide-staining based flow cytometry (reference value: 4.52 +/- 2.47%); type: functional
A549 [30] = assay: Cell cycle arrest in human A549 cells assessed as accumulation at sub G1 phase after 48 hrs by propidium iodide-staining based flow cytometry; type: functional
[31] = Inhibition of pig brain tubulin polymerization assessed as reduction in tubulin assembly by fluorescence-based assay; design: species or system Sus scrofa
How it was run: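 Kit assay with porcine brain tubulin (2 mg/mL) in 80 mM PIPES pH 6.9, 2.0 mM MgCl2, 0.5 mM EGTA, 1.0 mM GTP and glycerol. Test compound was used at final 10, 5, 2.5 or 1.25 μM. Polymerization was followed for 1 h at 37 °C by fluorescence reporter incorporation (ex 360/em 440 nm). Runs were in duplicate, and IC50 is the concentration inhibiting 50% of assembly versus control.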

A549 [32] = assay: Induction of mitochondrial membrane potential loss in human A549 cells assessed as increase in depolarized cell population after 24 hrs by JC-1-dye based flow-cytometry
A549 [33] = assay: Induction of mitochondrial membrane potential loss in human A549 cells assessed as depolarized cell population at 10 uM after 24 hrs by JC-1-dye based flow-cytometry (reference value: 8.31 +/- 3.72%)

`COc1cc2c3c(c4cc(OC)c(OC)cc4c2cc1OC)C(c1ccc2c(c1)OCO2)CC(=O)N3` (stereo not drawn) showed an IC50 (PC-3) of 12.1 µM, an IC50 (DU-145) of 17.5 µM and an IC50 (MCF7) of 9.59 µM. It also gave an IC50 (A549 [1]) of 3.17 µM, an IC50 (HT-29) of 7.84 µM and an IC50 (HCT-116) of 7.61 µM. The Activity (A549 [2]) was “Active”, the Activity (A549 [3]) was “Active” and the Activity (A549 [4]) was “Active”. The Activity (A549 [5]) was “Active”, the Activity (A549 [6]) was “Active” and the Activity (A549 [7]) was “Active”. For the same compound, the Activity (A549 [8]) was “Dose-dependent effect”, the Activity (A549 [9]) was “Dose-dependent effect” and the Activity (A549 [10]) was “Dose-dependent effect”. For the same compound, the viability at 1.25 µM (A549 [11]) was 89.1%, the Activity (A549 [12]) was 9.5% and the Activity (A549 [13]) was 1.32%. The Activity (A549 [14]) was 0.09%, the viability at 2.5 µM (A549 [15]) was 81.8% and the Activity (A549 [16]) was 17.3%. The Activity (A549 [17]) was 0.85%, the Activity (A549 [18]) was 0.01% and the viability at 5 µM (A549 [19]) was 74.2%. It also gave an Activity (A549 [20]) of 24.86%, an Activity (A549 [21]) of 0.92% and an Activity (A549 [22]) of 0.01%. For the same compound, the viability at 10 µM (A549 [23]) was 47.5%, the Activity (A549 [24]) was 50.6% and the Activity (A549 [25]) was 1.93%. The Activity (A549 [26]) was 0.01%, the Activity (A549 [27]) was “Dose-dependent effect” and the Activity (A549 [28]) was 61.2%. For the same compound, the Activity (A549 [29]) was 31.22%, the Activity (A549 [30]) was “Dose-dependent effect” and the IC50 [31] was 5.15 µM. The Activity (A549 [32]) was “Dose-dependent effect” and the Activity (A549 [33]) was 79.8%.

— ChEMBL document CHEMBL4219132, “Sulfamic acid promoted one-pot synthesis of phenanthrene fused-dihydrodibenzo-quinolinones: Anticancer activity, tubulin polymerization inhibition and apoptosis inducing studies” (Bioorg Med Chem, 2018)
